# Measurements from ChEMBL document CHEMBL1141333, “Molecular-targeted antitumor agents. 15. Neolamellarins from the marine sponge Dendrilla nigra inhibit hypoxia-inducible factor-1 activation and secreted vascular endothelial growth factor production in breast tumor cells” (J Nat Prod, 2007).
# pIC50: −log10 of the molar value. Calls of active or inactive are those of the source. No cut-off for these calls is given here.
# Experiments:
# T47D [1] = experiment: Inhibition of hypoxia-induced VEGF protein level in T47D cells at 3 uM by ELISA; format: functional, cell-based; conditions: Homo sapiens
# Outline: (§1)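 Exponentially grown T47D cells were exposed to compound for 16 h under hypoxia (1% O2) or 1,10-phenanthroline (10 μM). Secreted VEGF in conditioned media was measured by ELISA. Cells were lysed and lysate protein was measured by Micro BCA; VEGF was normalized to lysate protein. Triplicate wells, mean ± SD.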
# T47D [2] = experiment: Antiproliferative activity against human T47D cells under normoxic conditions at 10 uM after 48 hrs; format: functional
# Outline: (§2)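 T47D proliferation/viability measured by Neutral Red; % inhibition = [1 − OD540(treated)/OD540(control)] × 100. Hypoxic exposure was 1% O2 for 16 or 48 h, with compounds at up to 10 μM. Normoxic incubation was 48 h. Compounds were dissolved as 4 mM DMSO stocks.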
# T47D [3] = experiment: Antiproliferative activity against human T47D cells under normoxic conditions at 1 uM after 48 hrs; format: functional; outline: as §2
# T47D [4] = experiment: Inhibition of 1,10-phenanthroline-induced VEGF protein level in T47D cells at 10 uM by ELISA; format: functional, Homo sapiens; set-up: scale not given: the % may be the effect or the level left; outline: as §1
# [5] = Inhibition of HIF1 activation in T47D cells by reporter gene assay; format: cell-based; conditions: Homo sapiens
# Outline: (§3)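 Transfected T47D luciferase reporter for HIF-1. HIF-1 was induced either by hypoxia (1% O2) or by 1,10-phenanthroline (10 μM) during compound treatment. Luciferase activity was read out and concentration-response was tested at 1, 3 and 10 μM. Compounds came from 4 mM DMSO stocks. Emetine at 1 μM was the positive control.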
# T47D [6] = experiment: Inhibition of hypoxia-induced VEGF protein level in T47D cells at 10 uM by ELISA; format: functional, Homo sapiens; set-up: scale not given: the % may be the effect or the level left; outline: as §1
# T47D [7] = experiment: Antiproliferative activity against human T47D cells under hypoxic conditions upto 10 uM after 16 to 48 hrs by neutral red assay; format: functional; outline: as §2
# T47D [8] = experiment: Inhibition of HIF1 activation in T47D cells at 10 uM by reporter gene assay; format: cell-based; conditions: Homo sapiens; outline: as §3
# [9] = Inhibition of 1,10-phenanthroline-induced HIF1 activation in T47D cells by reporter gene assay; format: cell-based; conditions: Homo sapiens; outline: as §3
# T47D [10] = experiment: Inhibition of 1,10-phenanthroline-induced HIF1 activation in T47D cells at 10 uM by reporter gene assay; format: cell-based; set-up: scale not given: the % may be the effect or the level left; conditions: Homo sapiens; outline: as §3
# T47D [11] = experiment: Antiproliferative activity against human T47D cells under normoxic conditions after 48 hrs; format: functional, cell-based; outline: as §2
pIC50 [5],pIC50 [9],SMILES,Activity (T47D [1]),Activity (T47D [2]) [%],Activity (T47D [3]) [%],Activity (T47D [4]) [%],Activity (T47D [6]) [%],Activity (T47D [7]) [%],inhibition (T47D [8]) [%],Activity (T47D [10]) [%],Activity (T47D [11])
5.72,5.43,O=C(C(O)c1ccc(O)cc1)n1cc(-c2ccc(O)cc2)c(-c2ccc(O)cc2)c1 (racemic) [7-(R/S)-HYDROXYLAMELLARIN A],inactive,34,-8,33,87,<20,98,–,–
–,–,O=C(Cc1ccc(O)cc1)N1C(=O)C(c2ccc(O)cc2)=C(c2ccc(O)cc2)C1O (stereo unspecified) [5-HYDROXYNEOLAMELLARIN B],–,–,–,–,–,<20,22,33,inactive
–,–,O=C(Cc1ccc(O)cc1)n1cc(-c2ccc(O)cc2)c(-c2ccc(O)cc2)c1 [NEOLAMELLARIN A],–,–,–,–,–,<20,26,58,inactive
–,–,O=C(Cc1ccc(O)cc1)N1CC(c2ccc(O)cc2)=C(c2ccc(O)cc2)C1=O [NEOLAMELLARIN B],–,–,–,–,–,<20,23,42,inactive
